Measurements: ChEMBL document CHEMBL2413000, “Control of the intracellular levels of prostaglandin E₂ through inhibition of the 15-hydroxyprostaglandin dehydrogenase for wound healing” (Bioorg Med Chem, 2013)
Active and inactive are the calls of the source. The rule behind the calls is not given here.

How the values were obtained:
[1] = biological target: T1, 15-hydroxyprostaglandin dehydrogenase [NAD(+)] (Homo sapiens, UniProt P15428); experiment: Inhibition of human GST-fused 15-PGDH expressed in Escherichia coli BL21 using PGE2 as substrate assessed as formation of NADH by fluorescence spectrophotometric analysis
T1 sequence (P15428 whole entry): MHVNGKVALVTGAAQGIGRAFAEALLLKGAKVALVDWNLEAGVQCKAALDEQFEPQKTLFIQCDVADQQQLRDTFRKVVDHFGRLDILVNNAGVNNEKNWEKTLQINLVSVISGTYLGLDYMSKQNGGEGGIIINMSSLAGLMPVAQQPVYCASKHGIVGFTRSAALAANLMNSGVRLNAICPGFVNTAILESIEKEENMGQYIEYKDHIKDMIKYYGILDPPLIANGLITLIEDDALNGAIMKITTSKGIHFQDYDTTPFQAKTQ
Summary of the method: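 GST-tagged 15-PGDH from pGEX-2T in E. coli BL-21 LysS, IPTG-induced 12 h at 25 °C, glutathione-Sepharose purified. Triplicates per concentration; IC50 derived.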

[2] = biological target: T2, 15-hydroxyprostaglandin dehydrogenase [NAD(+)] (Homo sapiens) (UniProt P15428); experiment: Inhibition of 15-PGDH in IL-1beta-stimulated human A549 cells assessed as increase in PGE2 level after 5 hrs by enzyme immunoassay; format: cell-based
T2 sequence (whole entry): T1 sequence (P15428 whole entry)
Summary of the method: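 IL-1β-stimulated A549 cells (RPMI, 10% heat-inactivated FBS, 5% CO₂, 37 °C) exposed to inhibitors at various concentrations for 5 h. PGE₂ in the collected medium quantified by enzyme immunoassay.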

[3] = biological target: T2, 15-hydroxyprostaglandin dehydrogenase [NAD(+)] (Homo sapiens); experiment: Inhibition of 15-PGDH in IL-1beta-stimulated human A549 cells assessed as increase in PGE2 level at 5 uM after 5 hrs by enzyme immunoassay relative to control; format: cell-based; conditions: in the assay text read “after 12 hrs” for “after 5 hrs”
Summary of the method: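 A549 cells seeded at 5×10^5 per well, incubated overnight in RPMI with FBS and antibiotic at 37 °C, 5% CO₂, then treated with inhibitor at 5 μM. Medium collected (text gives 5 h in one passage, 12 h in methods). PGE₂ measured by kit enzyme immunoassay and compared with untreated control. Three independent experiments.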

HaCaT = experiment: Wound healing activity in scratch made human HaCaT cells at 5 uM after 48 hrs by inverted microscopic analysis relative to control; format: functional, cell-based
Summary of the method: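 HaCaT cells plated at ca. 5×10^5 per well in DMEM with 10% FBS and 10 µg/mL mitomycin, 37 °C, 5% CO₂, grown to ca. 80% confluence. Monolayer scratched with a 200 µL pipette tip, then incubated with 5 µM test agent; 1 ng TGF-β1 as positive control. Wound width imaged by inverted microscope at wounding and after 48 h, compared with untreated control.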

[4] = biological target: T2, 15-hydroxyprostaglandin dehydrogenase [NAD(+)] (Homo sapiens); experiment: Inhibition of 15-PGDH in IL-1beta-stimulated human A549 cells assessed as increase in PGE2 level at 5 uM after 12 hrs by enzyme immunoassay relative to control

Compound	IC50 [1] [nM]	other results
O=C1NC(=O)/C(=C/c2ccc(Oc3cccc(/C=C/[N+](=O)[O-])c3)c(Cl)c2)S1	59	–
O=C1NC(=O)/C(=C/c2ccc(OCc3ccc4c(c3)OCO4)c(Cl)c2)S1	193	–
O=C1N=C(O)S/C1=C\c1ccc(OCc2ccccc2)c(Cl)c1	–	inhibition [2]: Dose-dependent effect; inhibition [3]: Active
CC(Oc1ccc(/C=C2\SC(=O)NC2=O)cc1Cl)C1CC1 (stereo unspecified)	132	–
O=C1NC(=O)/C(=C/c2ccc(OCc3ccc([N+](=O)[O-])cc3)cc2Cl)S1	4540	–
O=C1NC(=O)/C(=C/c2ccc(OCC3CCC3)c(Cl)c2)S1	9	–
O=C1NC(=O)/C(=C/c2ccc(OCCC3CCCC3)cc2Cl)S1	42	–
O=C1NC(=O)/C(=C/c2ccc(OCc3ccc([N+](=O)[O-])cc3)c(Cl)c2)S1	930	–
CCc1ccc(CCOc2ccc(/C=C3\SC(=O)NC3=O)cc2Cl)nc1	2080	–
O=C1NC(=O)/C(=C/c2ccc(OC(=O)c3cccs3)c(Cl)c2)S1	264	–
O=C1N=C(O)S/C1=C\c1ccc(OCCCc2ccccc2)c(Cl)c1	–	inhibition [2]: Dose-dependent effect; inhibition [3]: Active
Cc1ncsc1CCOc1ccc(/C=C2\SC(=O)NC2=O)cc1Cl	5170	–
O=C1NC(=O)/C(=C/c2ccc(Oc3cccc4c3CCCC4=O)c(Cl)c2)S1	71	–
O=C1NC(=O)/C(=C/c2ccc(OCC3CCCC3)c(Cl)c2)S1	11	–
O=C1NC(=O)/C(=C/c2ccc(OCC3CC4CCC3C4)c(Cl)c2)S1 (stereo unspecified)	165	–
C=C(C)C1CCC(COc2ccc(/C=C3\SC(=O)NC3=O)cc2Cl)CC1 (stereo unspecified)	75	–
O=C1NC(=O)/C(=C/c2ccc(OCCOC3CCCCC3)c(Cl)c2)S1	20	–
O=C1N=C(O)S/C1=C\c1ccc(OCCc2ccccc2)c(Cl)c1	–	Activity (HaCaT): Active; inhibition [2]: Dose-dependent effect; fold change (FC) [4]: 5
O=C1NC(=O)/C(=C/c2ccc(Oc3cccc([N+](=O)[O-])c3)c(Cl)c2)S1	100	–
CC(C)OCCOc1ccc(/C=C2\SC(=O)NC2=O)c(Cl)c1	1050	–
O=C1N=C(O)S/C1=C\c1ccc(OCCC2CCCCC2)cc1Cl	13	–
O=C1NC(=O)/C(=C/c2ccc(OCCc3ccc([N+](=O)[O-])o3)c(Cl)c2)S1	123	–
O=C1NC(=O)/C(=C/c2ccc(OCCc3ccccn3)c(Cl)c2)S1	4440	–
O=C1N=C(O)S/C1=C\c1ccc(OCCCCc2ccccc2)c(Cl)c1	–	inhibition [2]: Dose-dependent effect; inhibition [3]: Active
O=C1NC(=O)/C(=C/c2ccc(OCCCCc3ccccc3)cc2Cl)S1	81	–
O=C1NC(=O)/C(=C/c2ccc(OCCOC3CCCCC3)cc2Cl)S1	211	–
